Laboratory results reported in ChEMBL document CHEMBL4196061, “Novel topoisomerase I inhibitors. Syntheses and biological evaluation of phosphorus substituted quinoline derivates with antiproliferative activity” (Eur J Med Chem, 2018).

Legend:
MRC5 = test: Antiproliferative activity against human MRC5 cells after 48 hrs by CCK-8 assay; format: cell-based; conditions: MRC5, 48 h
Outline: (§1)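 Cells seeded at 2-4 x 10^3 per well and grown overnight in 0.1 mL medium with 10% FBS at 37 °C under 5% CO2. Drugs were added on day 2 and cells incubated 48 h. CCK-8 was then added for 2 h at 37 °C and absorbance read at 450 nm. IC50 values were reported.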

SK-OV-3 = test: Antiproliferative activity against human SKOV3 cells after 48 hrs by CCK-8 assay; format: functional, cell-based; conditions: SK-OV-3, 48 h; outline: as §1
HEK293 = test: Antiproliferative activity against human HEK293 cells after 48 hrs by CCK-8 assay; conditions: HEK293, 48 h
[1] = biological target: T1, DNA topoisomerase 1 (Homo sapiens) (UniProt P11387); test: (§2) Inhibition of recombinant human topoisomerase 1-mediated DNA relaxation expressed in Saccharomyces cerevisiae TopI null strain RS190 at 80 uM using negatively supercoiled pUC18 as substrate pretreated with enzyme for 15 mins followed by substrate addition measured after 3 mins by agarose gel electrophoresis
T1 sequence (whole entry): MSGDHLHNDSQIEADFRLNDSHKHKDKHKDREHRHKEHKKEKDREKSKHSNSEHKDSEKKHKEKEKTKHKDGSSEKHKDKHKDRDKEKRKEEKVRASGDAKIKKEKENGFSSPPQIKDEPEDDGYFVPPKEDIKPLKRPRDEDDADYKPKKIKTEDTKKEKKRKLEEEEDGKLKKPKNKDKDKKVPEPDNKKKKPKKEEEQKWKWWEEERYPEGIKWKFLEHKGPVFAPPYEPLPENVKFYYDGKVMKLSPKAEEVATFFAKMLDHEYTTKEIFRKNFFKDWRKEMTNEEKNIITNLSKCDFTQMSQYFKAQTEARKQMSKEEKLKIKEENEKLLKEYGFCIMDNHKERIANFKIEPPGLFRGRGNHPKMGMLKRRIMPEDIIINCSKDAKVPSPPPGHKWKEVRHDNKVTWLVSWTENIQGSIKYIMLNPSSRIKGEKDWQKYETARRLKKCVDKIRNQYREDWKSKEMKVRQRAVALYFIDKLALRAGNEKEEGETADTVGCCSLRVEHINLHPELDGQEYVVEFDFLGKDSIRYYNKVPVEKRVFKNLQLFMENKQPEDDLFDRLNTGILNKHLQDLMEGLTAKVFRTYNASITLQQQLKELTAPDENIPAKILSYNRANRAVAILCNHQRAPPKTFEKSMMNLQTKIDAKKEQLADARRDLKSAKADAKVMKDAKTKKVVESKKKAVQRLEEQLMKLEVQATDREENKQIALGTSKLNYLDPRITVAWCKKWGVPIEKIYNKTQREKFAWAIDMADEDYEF
Outline: (§3)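 Human TopI was expressed from pHT143 (GAL promoter) in yeast RS190 and affinity-purified. Reactions used 110 ng/µL TopI and 0.5 µg supercoiled pUC18 in 20 µl buffer (20 mM Tris–HCl, 0.1 mM Na2EDTA, 10 mM MgCl2, 50 µg/mL acetylated BSA, 150 mM KCl, pH 7.5). Drug was mixed with enzyme before DNA was added, and reactions were stopped with SDS. Products were resolved on 1% agarose in TBE and stained with gel red.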

A549 = test: Antiproliferative activity against human A549 cells after 48 hrs by CCK-8 assay; format: functional, cell-based; conditions: A549, 48 h; outline: as §1
[2] = biological target: T1, DNA topoisomerase 1 (Homo sapiens); test: as §2, with “15 secs” for “3 mins”; outline: as §3
[3] = biological target: T1, DNA topoisomerase 1 (Homo sapiens); test: as §2, with “1 min” for “3 mins”; outline: as §3
[4] = biological target: T1, DNA topoisomerase 1 (Homo sapiens); test: as §2, with “20” for “80”; outline: as §3
[5] = biological target: T1, DNA topoisomerase 1 (Homo sapiens); test: as §2, with “10” for “80”; outline: as §3
[6] = biological target: T1, DNA topoisomerase 1 (Homo sapiens); test: as §2, with “60” for “80”; outline: as §3
[7] = biological target: T1, DNA topoisomerase 1 (Homo sapiens); test: as §2, with “40” for “80”; outline: as §3

SMILES	IC50 (SK-OV-3) [µM]	inhibition [1] [%]	IC50 (A549) [µM]	inhibition [2] [%]	inhibition [3] [%]	inhibition [4] [%]	inhibition [5] [%]	inhibition [6] [%]	inhibition [7] [%]	IC50 (MRC5) [µM]	IC50 (HEK293) [µM]
Fc1ccc([C@@H]2C[C@H](c3ccccc3)c3cccc(P(=S)(c4ccccc4)c4ccccc4)c3N2)cc1	> 50	37	0.27	41	39	–	–	–	–	> 50	> 50
Cc1ccc(-c2cc(-c3ccccc3)nc3c(P(=O)(c4ccccc4)c4ccccc4)cccc23)cc1	17.4	5	7.65	7	7	–	–	–	–	> 50	8.97
Cc1ccc([C@H]2C[C@@H](c3ccccc3)Nc3c2cccc3P(c2ccccc2)c2ccccc2)cc1	> 50	76	0.11	80	79	16	0	22	17	> 50	> 50
COc1ccccc1[C@@H]1C[C@H](c2ccccc2)c2cccc(P(=O)(c3ccccc3)c3ccccc3)c2N1	> 50	–	0.21	–	–	–	–	–	–	> 50	16.3
FC(F)(F)c1ccc([C@@H]2C[C@H](c3ccccc3)c3cccc(P(=S)(c4ccccc4)c4ccccc4)c3N2)cc1	> 50	17	0.22	20	17	–	–	–	–	> 50	> 50
Fc1ccc(-c2cc(-c3ccc(F)cc3)c3cccc(P(=S)(c4ccccc4)c4ccccc4)c3n2)cc1	> 50	–	> 50	–	–	–	–	–	–	> 50	> 50
O=P(c1ccccc1)(c1ccccc1)c1cccc2c(-c3ccccc3)cc(-c3cccc4ccccc34)nc12	> 50	65	6.32	89	87	–	–	–	–	> 50	54.4
O=P(c1ccccc1)(c1ccccc1)c1cccc2c1N[C@H](c1cccc3ccccc13)C[C@@H]2c1ccccc1	> 50	45	3.57	63	63	–	–	–	–	> 50	> 50
S=P(c1ccccc1)(c1ccccc1)c1cccc2c(-c3ccccc3)cc(-c3ccccc3)nc12	> 50	24	> 50	75	60	–	–	–	–	> 50	> 50
O=P(c1ccccc1)(c1ccccc1)c1cccc2c(-c3ccc(F)cc3)cc(-c3ccc(F)cc3)nc12	6.77	13	3.82	50	50	–	–	–	–	> 50	12.5
O=P(c1ccccc1)(c1ccccc1)c1cccc2c1N[C@H](c1ccc(F)cc1)C[C@@H]2c1ccc(F)cc1	17.8	45	0.25	54	50	–	–	–	–	> 50	23.9
COc1ccc([C@@H]2C[C@H](c3ccc(C)cc3)c3cccc(P(c4ccccc4)c4ccccc4)c3N2)cc1	> 50	52	2.48	52	52	–	–	–	–	> 50	> 50

Further lines, with some results ahead:

IC50 (SK-OV-3) [µM]	inhibition [1] [%]	IC50 (A549) [µM]	inhibition [2] [%]	inhibition [3] [%]	inhibition [4] [%]	inhibition [5] [%]	inhibition [6] [%]	inhibition [7] [%]	SMILES	IC50 (MRC5) [µM]	IC50 (HEK293) [µM]
17.3	11	2.93	58	52	–	–	–	–	O=P(c1ccccc1)(c1ccccc1)c1cccc2c(-c3ccccc3)cc(-c3ccccn3)nc12	> 50	12
> 50	16	0.5	61	56	–	–	–	–	O=P(c1ccccc1)(c1ccccc1)c1cccc2c1N[C@H](c1ccc(C(F)(F)F)cc1)C[C@@H]2c1ccccc1	> 50	28
13.1	63	3.11	90	83	–	–	–	–	COc1ccccc1-c1cc(-c2ccccc2)c2cccc(P(=O)(c3ccccc3)c3ccccc3)c2n1	> 50	24.1
15.2	28	1.03	31	28	–	–	–	–	O=P(c1ccccc1)(c1ccccc1)c1cccc2c(-c3ccccc3)cc(-c3ccc(C(F)(F)F)cc3)nc12	> 50	19.4
14.5	8	1.21	57	57	–	–	–	–	O=P(c1ccccc1)(c1ccccc1)c1cccc2c(-c3ccccc3)cc(-c3ccccc3)nc12	> 50	13.8
> 50	92	0.25	96	92	28	20	53	52	Cc1ccc([C@H]2C[C@@H](c3ccc(F)cc3)Nc3c2cccc3P(c2ccccc2)c2ccccc2)cc1	> 50	> 50
> 50	75	0.08	78	75	0	0	20	0	Fc1ccc([C@H]2C[C@@H](c3ccc(F)cc3)Nc3c2cccc3P(c2ccccc2)c2ccccc2)cc1	> 50	> 50
> 50	81	> 50	81	81	10	8	24	18	FC(F)(F)c1ccc(-c2cc(-c3ccccc3)c3cccc(P(=S)(c4ccccc4)c4ccccc4)c3n2)cc1	> 50	> 50
> 50	21	1.72	52	50	–	–	–	–	O=P(c1ccccc1)(c1ccccc1)c1cccc2c1N[C@H](c1ccccc1)C[C@@H]2c1ccccc1	> 50	> 50
> 50	49	0.08	57	50	–	–	–	–	Fc1ccc([C@@H]2C[C@H](c3ccccc3)c3cccc(P(=S)(c4ccccc4)c4ccccc4)c3N2)cc1F	> 50	> 50
> 50	12	1.2	28	25	–	–	–	–	Cc1ccc([C@H]2C[C@@H](c3ccccc3)Nc3c2cccc3P(=O)(c2ccccc2)c2ccccc2)cc1	> 50	28
8.16	25	2.26	28	28	–	–	–	–	O=P(c1ccccc1)(c1ccccc1)c1cccc2c(-c3ccccc3)cc(-c3ccc(F)cc3)nc12	> 50	17.2
> 50	59	16.2	61	61	–	–	–	–	FC(F)(F)c1ccc([C@@H]2C[C@H](c3ccccc3)c3cccc(P(c4ccccc4)c4ccccc4)c3N2)cc1	> 50	> 50
24.1	16	2.69	55	50	–	–	–	–	O=P(c1ccccc1)(c1ccccc1)c1cccc2c1N[C@H](c1ccc(F)cc1)C[C@@H]2c1ccccc1	> 50	26.5
